Screening data deposited in PubChem by Sanford-Burnham Center for Chemical Genomics.
Rows were chosen to be rich in hits. Some 1.9% of all compounds tested hit in one or more screens of this group.
DNMT1 block = blocks human DNA methyltransferase DNMT1. P26358. 360,000 compounds, 0.83% hits. DNMT1 molecular beacon, Hinp1I cleavage, fluorescence. inhibition (reported as % activation of signal), % at 10 µM. AID 588458; in the data active = inhibition above about 50%
STEP block = inhibitors of human striatal-enriched phosphatase STEP; P54829; recombinant STEP, OMFP fluorogenic substrate, fluorescence; inhibition, % at 20 µM; 360,000 compounds, 0.25% hits; AID 588621;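 active = inhibition at 20 µM, scaled per plate between control wells, above about 37%, limit read from the data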;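 also: 0% = DMSO with enzyme and substrate and 100% = substrate only without enzyme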
Target sequence (P54829 whole entry, looked up): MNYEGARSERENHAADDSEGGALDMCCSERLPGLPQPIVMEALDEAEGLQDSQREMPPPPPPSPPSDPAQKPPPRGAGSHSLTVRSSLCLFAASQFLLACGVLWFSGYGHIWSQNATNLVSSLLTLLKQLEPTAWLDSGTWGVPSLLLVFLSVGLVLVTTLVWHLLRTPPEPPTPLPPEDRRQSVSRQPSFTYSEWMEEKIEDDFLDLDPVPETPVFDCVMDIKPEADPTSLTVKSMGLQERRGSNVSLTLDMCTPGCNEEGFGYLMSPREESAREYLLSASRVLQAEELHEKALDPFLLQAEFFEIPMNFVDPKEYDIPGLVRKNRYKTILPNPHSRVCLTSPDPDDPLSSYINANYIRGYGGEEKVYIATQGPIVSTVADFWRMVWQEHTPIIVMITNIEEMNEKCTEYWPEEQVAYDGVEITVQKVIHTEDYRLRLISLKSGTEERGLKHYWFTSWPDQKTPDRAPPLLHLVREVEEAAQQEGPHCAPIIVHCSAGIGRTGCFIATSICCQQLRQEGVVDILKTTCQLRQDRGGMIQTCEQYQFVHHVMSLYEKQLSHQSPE
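System: STEP (striatal-enriched tyrosine phosphatase) enzyme, cell-free; medium: Bis-Tris pH 6.0 buffer with DTT, detergent; dosing: 20 µM, 1% DMSO; times: reaction 20 min, ambient temperature; detection: fluorescence, 480/540 nm; read-out basis: normalized % inhibition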
SUMO1-SIM PPI = SUMO1-SIM interaction modulation. 360,000 compounds, 0.33% hits. SUMO1 binding to a labelled peptide, TR-FRET, 1 h. P63165. inhibition, % at 20 µM. AID 602429; in the data active = inhibition above about 37%
Target sequence (P63165 whole entry, looked up): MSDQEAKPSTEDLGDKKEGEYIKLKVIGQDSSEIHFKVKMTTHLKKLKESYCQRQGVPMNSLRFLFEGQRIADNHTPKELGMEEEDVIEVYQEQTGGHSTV
LMPTP block = LMPTP (human) inhibition; recombinant LMPTP-A, OMFP fluorogenic substrate, fluorescence intensity; inhibition, % at 20 µM; 360,000 compounds, 0.22% hits; AID 651560; P24666;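 active = compounds that cut the enzyme signal by at least half of the control window in the single-dose screen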;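 also: plate controls were DMSO wells with enzyme plus substrate for no effect and substrate without enzyme for full effect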
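Assay system: LMPTP-A, protein tyrosine phosphatase of low molecular weight / Medium: pH 6.0 Bis-Tris buffer with DTT and Triton X-100 / Schedule: 50 min enzyme reaction at room temperature, protected from light / Measured by: endpoint fluorescence intensity from OMFP dephosphorylation / Read-out basis: % inhibition relative to no-enzyme and uninhibited control wells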
Scp-1 inhibitor = blocks human Scp-1 phosphatase activity | 340,000 compounds, 0.88% hits | inhibition, % at 20 µM | Recombinant Scp1, phosphopeptide, malachite green phosphate absorbance | AID 493091 | Q9GZU7;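 active = inhibition above about 50% at 20 µM, limit read from the data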;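 also: plate controls were DMSO wells with enzyme for no effect and wells lacking enzyme for full effect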
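Test system: SCP-1 phosphatase catalytic domain, residues 76-261 | Compound dosing: One concentration, 20 µM, with 1.0% DMSO | Schedule: 45 min room-temperature reaction, 5 min colour, 30 min stabiliser | Detection: Absorbance at 630 nm | Read-out basis: % inhibition of SCP-1 phosphate liberation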
CSN deneddyl inh = blocks human CSN-mediated cullin deneddylation | 360,000 compounds, 0.38% hits | Purified CSN, SCF-Nedd8-OG deneddylation, fluorescence polarization | inhibition, % at 12.5 µM | Q92905;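 active = pattern-corrected inhibition above about 35%, with an unprinted fluorescence ratio check between 0.5 and 1.5, limit read from the data, passing the limit was not always enough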;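 also: 0% = enzyme with substrate and 100% = substrate without enzyme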
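Assay system: purified human Csn5 enzyme expressed in HEK293T cells; measure: % inhibition; also added: SCFSkp2-Nedd8OG substrate at 10 nM final; technique: fluorescence polarization; times: reaction 90 min, room temperature; medium: Tris buffer pH 7.5, NaCl, DTT, Tween-20, trehalose, ovalbumin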
Scp-1 conf = confirmation of human Scp-1 phosphatase inhibitors; shares compounds with Scp-1 inhibitor; recombinant SCP-1 catalytic domain, phosphate release, malachite green absorbance; inhibition, % at 20 µM; 2,500 compounds, 61% hits;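 also: plate controls were DMSO with enzyme for no effect and buffer wells lacking enzyme for full effect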
MG interference = colorimetric interference in Scp-1 counter-screen | shares compounds with Scp-1 inhibitor | Colorimetric interference counterscreen, malachite green absorbance 630 nm | apparent inhibition (interference), % at 20 µM | 2,500 tested, under 10 active;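 also: compounds added after enzyme reaction finished so only phosphate colour detection is probed; plate controls were DMSO wells with completed Scp-1 reaction for no effect and substrate wells lacking enzyme for full effect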
Scp1 DSF = binds human Scp-1, shifting its melting temperature; thermal shift relative to vanadate control, % at 40 µM; shares compounds with Scp-1 inhibitor; Recombinant SCP1, Sypro Orange thermal shift Tm; 1,500 compounds, 25% hits;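 active = substances whose mean melting-temperature shift, as a percentage of the reference inhibitor's shift, reaches about 5.3%, limit read from the data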;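 also: 0% = Tm of DMSO wells and 100% = Tm with sodium orthovanadate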
Active calls of the source: *; · = no result given.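 The calls were made as follows, unless noted: active = inhibition of at least 30% at 20 µM; inactive = the rest.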

SMILES	DNMT1 block	STEP block	SUMO1-SIM PPI	LMPTP block	Scp-1 inhibitor	CSN deneddyl inh	Scp-1 conf	MG interference	others
CCCn1c(=O)[nH]c(=O)c2c1nc(-c1ccccc1)n2CCN1CCOCC1	7	8	-4	-3	82*	-1	94*	-6	Scp1 DSF=-21
CCN(C(=O)COC(=O)c1[nH]c(C)c(C(C)=O)c1C)C1CCS(=O)(=O)C1 (stereo not drawn)	4	-5	-2	-1	70*	-3	-6	-7
CC(C)NC(=O)Nc1ccc2c(c1)C(=O)N([C@H](C)CO)C[C@@H](C)[C@@H](CN(C)C(=O)NC1CCCCC1)O2	4	4	7	0	4	-3	·	·
N#C/C(=C\c1ccc(OCc2ccc(Br)cc2)cc1)C(=O)Nc1cccc(C(=O)O)c1	28	41*	57*	34	57*	24	59*	-14	Scp1 DSF=-2
O=c1[nH]n2c(=O)c3c([nH]c2c1N=Nc1cccc(Cl)c1)CCCC3	0	4	5	5	95*	-8	46*	-18	Scp1 DSF=30*
N#C/C(=C/c1ccc(OCc2ccc(C(=O)O)cc2)cc1)C(=O)Nc1ccccc1	1	3	-15	2	71*	2	82*	-7	Scp1 DSF=-9
CCOc1ccc(/C=C2\SC(=S)N(CCC(=O)Nc3cccc(C(=O)O)c3)C2=O)cc1	0	54*	-16	74*	85*	16	61*	-20	Scp1 DSF=37*
O=C(O)COc1ccccc1/C=N/NC(=O)c1cc2ccccc2cc1O	-2	-1	-5	0	4	1	·	·
C=CCn1c(SCC(=O)c2ccc(O)c(O)c2)nnc1-c1cccc(C)c1	2	2	-6	16	-8	3	·	·
O=C(O)C1CC(C(=O)O)SS1 (stereo not drawn)	1	-1	-2	0	2	2	·	·
COc1ccc(OCCOC(=O)c2ccc(F)c(S(=O)(=O)N3CCOCC3)c2)cc1	0	-1	-1	0	-5	-4	·	·
O=C(O)c1ccccc1C(=O)c1cccc2c(Br)cccc12	5	1	-29	-1	-8	1	·	·
Cc1oc2c(C)c3oc(=O)c(CC(=O)N[C@@H](CCCNC(N)=O)C(=O)O)c(C)c3cc2c1C	33	25	30	3	52*	5	43*	-7	Scp1 DSF=-7
O=C(Cn1ncc(Cl)c(Cl)c1=O)NC1CCCCC1	15	5	-5	-1	-5	-2	·	·
CCOc1ccc(NC(=S)N2CCC(C(N)=O)CC2)cc1	3	0	2	-1	-2	0	·	·
CC(C)CC(=O)O/N=C1\C(=O)N(c2ccccc2)c2ccccc21	5	-5	-14	-1	-12	3	·	·
COCC(=O)N1CCC(Oc2ccc(C(=O)N(C)Cc3nccs3)cc2)CC1	3	-2	-2	-1	-7	3	·	·
O=C(CCCn1ncn2c(cc3occc32)c1=O)NCc1cccc(Cl)c1	-4	-1	-5	1	2	5	·	·
N#CC1(NC(=O)COC(=O)c2cccc(-n3cnnn3)c2)CCCCC1	2	0	0	-1	-1	0	·	·
Cc1ccc([C@@H]2CC=C(C(=O)O)[C@H](c3ccc(Cl)cc3)N2S(=O)(=O)c2ccccc2C)cc1	3	7	9	1	8	-1	·	·
COc1ccc(-c2ocnc2C(=O)NCc2nn(-c3ccccc3)nc2C)cc1	-7	3	1	3	-14	-4	·	·
c1ccc(OCCNc2ccn3nc(-c4cccs4)cc3n2)cc1	-15	-2	8	2	·	2	·	·
Cc1cccc(C)c1NC(=O)CSc1nnc(NC(=O)c2ccccc2C(=O)O)s1	-1	0	2	-1	65*	0	2	-13
Cc1ccc(-n2c(N)c(C(=O)N3CCOCC3)sc2=S)cc1	6	2	-16	1	-6	1	·	·
O=c1onc(-c2ccccc2Cl)n1-c1ccccc1Cl	-1	-3	1	0	-14	5	·	·
SMILES	DNMT1 block	STEP block	SUMO1-SIM PPI	LMPTP block	Scp-1 inhibitor	CSN deneddyl inh	Scp-1 conf	MG interference	others
O=C(CCNS(=O)(=O)c1ccc(Br)cc1)NC1CCCCC1	1	-2	1	0	3	-1	·	·
CCN1C(=O)/C(=C2\SC(=S)N(CCCOC)C2=O)c2ccccc21	3	1	-1	2	-6	-3	·	·
NCCCCC(=O)O	-2	-3	1	-3	54*	-7	-7	-11
Cn1c(NC2CCCCC2)cc(=O)n(C)c1=O	3	-2	1	-3	-12	3	·	·
CSc1nc(NCCN(C)C)c2sc3nc(-c4ccco4)c4c(c3c2n1)CCC4	-12	1	9	-7	-4	13	·	·
O=C(NCC(=O)N1CC=C(c2ccccc2)CC1)c1ccc(F)cc1	4	3	2	-2	-21	0	·	·
Cc1ccnc(NS(=O)(=O)c2ccc(NC(=O)c3c(-c4ccccc4Cl)noc3C)cc2)n1	0	-2	4	-2	-5	-1	·	·
COc1cc(/C=N/NC(=O)CC2C(=O)NN=C2C)ccc1O (stereo not drawn)	-4	0	-2	-3	-16	2	-19	-18
CCN(CC)C(=O)C(=O)c1cn(CCOc2ccccc2)c2ccccc12	-1	-2	1	-1	-10	-10	·	·
O=C(NNC(=O)c1ccc(NC(=O)c2ccccc2)cc1)Nc1ccccc1	14	6	-1	14	51*	8	67*	-11	Scp1 DSF=-12
CCCOc1cc(N(CC)CC)ccc1/C=C(/C#N)c1nc2ccc(C)cc2[nH]1	-1	-33	-59	9	-8	8	·	·
O=C(O)c1ccc(CNc2ccccc2C(=O)O)cc1	39	6	8	0	53*	4	54*	-4	Scp1 DSF=-9
O=C(O)/C=C\c1cc2c(cc1[N+](=O)[O-])OCO2	4	2	-12	5	-5	4	·	·
